{"source": "ChEMBL document CHEMBL5661979", "about": "“Pharmacological inhibition of BMK1 suppresses tumor growth through promyelocytic leukemia protein” (Cancer Cell, 2010)", "key": {"[1]": {"molecular_target": "RPS6KA1/RPS6KA2/RPS6KA3 (Homo sapiens, UniProt P51812+Q15349+Q15418)", "experiment": "Inhibition of RSK1/2/3 in human HeLa cells lysate at 2 uM pre incubated for 15 mins followed by ATP acyl phosphate probe addition and measured after 10 mins by LC-MS/MS analysis relative to control", "type": "subcellular", "settings": "time 25.0 min"}, "[2]": {"molecular_target": "Eukaryotic elongation factor 2 kinase (Homo sapiens, UniProt O00418)", "experiment": "Inhibition of EEF2K in human HeLa cells lysate pre incubated for 15 mins followed by ATP acyl phosphate probe addition and measured after 10 mins by LC-MS/MS analysis", "type": "subcellular"}, "[3]": {"molecular_target": "Microtubule-associated serine/threonine-protein kinase 3 (Homo sapiens, UniProt O60307)", "experiment": "Inhibition of MAST3 in human HeLa cells lysate at 2 uM pre incubated for 15 mins followed by ATP acyl phosphate probe addition and measured after 10 mins by LC-MS/MS analysis relative to control", "type": "subcellular", "settings": "time 25.0 min"}, "[4]": {"molecular_target": "AMPK alpha1/alpha2 (Homo sapiens, UniProt P54646+Q13131)", "experiment": "Inhibition of AMPKalpha1/2 in human HeLa cells lysate pre incubated for 15 mins followed by ADP acyl phosphate probe addition and measured after 10 mins by LC-MS/MS analysis", "type": "subcellular", "in_short": "(§1)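 HeLa cell lysates (5 mg/mL total protein) were preincubated with inhibitor at 0, 0.8, 2, 10 or 50 μM for 15 min. ATP or ADP acylphosphate probe was then added (5 μM final) for 10 min, and reactions were stopped with urea. Up to four fragment ions per kinase probe-peptide were quantified by targeted MS. % inhibition was taken relative to untreated lysate. Run in duplicate.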"}, "[5]": {"molecular_target": "Serine/threonine-protein kinase B-raf (Homo sapiens, UniProt P15056)", "experiment": "Inhibition of BRAF in human HeLa cells lysate at 10 uM pre incubated for 15 mins followed by ADP acyl phosphate probe addition and measured after 10 mins by LC-MS/MS analysis relative to control", "type": "subcellular", "settings": "time 25.0 min", "in_short": "(§2)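 KiNativ-type profiling in HeLa lysate (5 mg/mL total protein). Lysate preincubated 15 min with inhibitor at 50, 10, 2, 0.8 or 0 μM, then ATP or ADP acylphosphate probe added (5 μM final) for 10 min. Reaction stopped with urea and analysed by targeted MS, using up to four fragment ions per kinase peptide-probe conjugate. % inhibition calculated against untreated lysate. Duplicate reactions.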"}, "[6]": {"experiment": "Plasma concentration in C57Bl/6 mouse at 50 mg/kg, ip administered for 13 day and measured 8 hr post last dose by LC-MS/MS analysis", "type": "ADME, organism-based"}, "[7]": {"molecular_target": "Serine/threonine-protein kinase 38-like (Homo sapiens, UniProt Q9Y2H1)", "sequence (Q9Y2H1 2-464 limits assumed)": "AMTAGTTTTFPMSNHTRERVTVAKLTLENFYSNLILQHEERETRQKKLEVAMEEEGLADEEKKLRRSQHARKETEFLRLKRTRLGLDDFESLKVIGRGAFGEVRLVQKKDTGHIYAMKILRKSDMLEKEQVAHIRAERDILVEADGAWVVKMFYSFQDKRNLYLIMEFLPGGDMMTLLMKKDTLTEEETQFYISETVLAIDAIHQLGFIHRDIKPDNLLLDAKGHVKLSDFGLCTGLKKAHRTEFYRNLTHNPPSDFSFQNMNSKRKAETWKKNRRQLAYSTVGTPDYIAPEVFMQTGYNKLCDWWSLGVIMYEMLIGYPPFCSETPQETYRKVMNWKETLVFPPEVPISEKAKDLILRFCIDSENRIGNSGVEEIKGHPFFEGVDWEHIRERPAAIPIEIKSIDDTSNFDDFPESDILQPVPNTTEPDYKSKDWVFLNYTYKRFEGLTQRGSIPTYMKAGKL", "experiment": "Inhibition of NDR2 in human HeLa cells lysate at 50 uM pre incubated for 15 mins followed by ADP acyl phosphate probe addition and measured after 10 mins by LC-MS/MS analysis relative to control", "type": "subcellular", "settings": "time 25.0 min"}, "[8]": {"molecular_target": "p38 delta/gamma (Homo sapiens) (UniProt O15264+P53778)", "experiment": "Inhibition of p38d/p38g in human HeLa cells lysate at 10 uM pre incubated for 15 mins followed by ATP acyl phosphate probe addition and measured after 10 mins by LC-MS/MS analysis relative to control", "type": "subcellular", "settings": "time 25.0 min"}, "[9]": {"molecular_target": "Mitogen-activated protein kinase kinase kinase 20 (Homo sapiens, UniProt Q9NYL2)", "experiment": "Inhibition of ZAK in human HeLa cells lysate pre incubated for 15 mins followed by ATP acyl phosphate probe addition and measured after 10 mins by LC-MS/MS analysis", "type": "subcellular"}, "[10]": {"molecular_target": "Calcium/calmodulin-dependent protein kinase type 1D (Homo sapiens, UniProt Q8IU85)", "sequence (Q8IU85 whole entry, looked up)": "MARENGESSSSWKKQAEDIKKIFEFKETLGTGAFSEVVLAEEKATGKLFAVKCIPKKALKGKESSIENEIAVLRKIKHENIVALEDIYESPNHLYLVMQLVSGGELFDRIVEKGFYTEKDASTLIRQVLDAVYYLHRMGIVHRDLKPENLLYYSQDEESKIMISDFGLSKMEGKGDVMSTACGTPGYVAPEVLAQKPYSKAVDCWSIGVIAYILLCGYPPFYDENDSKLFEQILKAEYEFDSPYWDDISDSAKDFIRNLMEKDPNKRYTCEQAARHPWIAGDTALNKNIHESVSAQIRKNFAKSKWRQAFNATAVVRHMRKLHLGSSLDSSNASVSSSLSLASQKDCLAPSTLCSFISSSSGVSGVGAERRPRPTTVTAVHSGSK", "experiment": "Inhibition of CAMK1d in human HeLa cells lysate at 2 uM pre incubated for 15 mins followed by ATP acyl phosphate probe addition and measured after 10 mins by LC-MS/MS analysis relative to control", "type": "subcellular", "settings": "time 25.0 min", "in_short": "as §2"}, "[11]": {"molecular_target": "T1, Ribosomal protein S6 kinase alpha-1 (Homo sapiens, UniProt Q15418)", "T1 sequence (Q15418 whole entry, the tested form may be a part)": "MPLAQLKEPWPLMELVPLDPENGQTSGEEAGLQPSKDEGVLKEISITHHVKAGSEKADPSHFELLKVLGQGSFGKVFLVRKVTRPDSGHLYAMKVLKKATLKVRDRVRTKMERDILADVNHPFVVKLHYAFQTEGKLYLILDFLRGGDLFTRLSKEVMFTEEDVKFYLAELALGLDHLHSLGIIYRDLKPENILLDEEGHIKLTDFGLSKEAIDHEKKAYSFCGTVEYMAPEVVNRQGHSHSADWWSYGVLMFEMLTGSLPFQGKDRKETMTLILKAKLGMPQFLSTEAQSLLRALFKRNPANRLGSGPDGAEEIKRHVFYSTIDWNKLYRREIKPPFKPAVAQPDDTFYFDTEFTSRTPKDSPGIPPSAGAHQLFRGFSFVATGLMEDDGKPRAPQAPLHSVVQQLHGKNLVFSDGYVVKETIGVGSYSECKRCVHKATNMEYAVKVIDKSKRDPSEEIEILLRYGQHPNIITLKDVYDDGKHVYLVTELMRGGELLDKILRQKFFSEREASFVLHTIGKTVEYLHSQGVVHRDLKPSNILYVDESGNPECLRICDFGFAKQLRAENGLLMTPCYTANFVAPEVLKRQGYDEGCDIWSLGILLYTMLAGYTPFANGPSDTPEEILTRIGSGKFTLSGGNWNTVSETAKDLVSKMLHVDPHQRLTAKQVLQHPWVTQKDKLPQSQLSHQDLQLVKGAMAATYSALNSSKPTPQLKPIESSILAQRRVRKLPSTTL", "experiment": "Inhibition of RSK1 domain 2 in human HeLa cells lysate pre incubated for 15 mins followed by ATP acyl phosphate probe addition and measured after 10 mins by LC-MS/MS analysis", "type": "subcellular"}, "[12]": {"molecular_target": "DNA-dependent protein kinase catalytic subunit (Homo sapiens, UniProt P78527)", "experiment": "Inhibition of PRKDC in human HeLa cells lysate pre incubated for 15 mins followed by ADP acyl phosphate probe addition and measured after 10 mins by LC-MS/MS analysis", "type": "subcellular"}, "[13]": {"experiment": "Inhibition of SRPK1/2 in human HeLa cells lysate at 10 uM pre incubated for 15 mins followed by ADP acyl phosphate probe addition and measured after 10 mins by LC-MS/MS analysis relative to control", "settings": "25 min, condition cancer"}, "[14]": {"experiment": "Inhibition of PCTAIRE2/3 in human HeLa cells lysate at 50 uM pre incubated for 15 mins followed by ADP acyl phosphate probe addition and measured after 10 mins by LC-MS/MS analysis relative to control", "settings": "25 min, condition cancer"}, "[15]": {"molecular_target": "Cyclin-dependent kinase 10 (Homo sapiens, UniProt Q15131)", "sequence (Q15131 whole entry)": "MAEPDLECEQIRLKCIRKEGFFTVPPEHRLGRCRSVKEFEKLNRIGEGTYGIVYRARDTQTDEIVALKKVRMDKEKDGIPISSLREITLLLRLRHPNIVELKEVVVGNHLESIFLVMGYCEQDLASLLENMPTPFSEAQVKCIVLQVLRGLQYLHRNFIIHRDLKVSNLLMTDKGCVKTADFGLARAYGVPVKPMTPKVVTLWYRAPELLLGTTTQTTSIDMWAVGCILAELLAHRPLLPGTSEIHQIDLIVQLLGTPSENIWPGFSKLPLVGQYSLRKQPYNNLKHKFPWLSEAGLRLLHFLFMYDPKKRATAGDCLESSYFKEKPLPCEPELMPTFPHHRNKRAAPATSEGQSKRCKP", "experiment": "Inhibition of CDK10 in human HeLa cells lysate at 10 uM pre incubated for 15 mins followed by ATP acyl phosphate probe addition and measured after 10 mins by LC-MS/MS analysis relative to control", "type": "subcellular", "settings": "time 25.0 min", "in_short": "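KiNativ profiling in HeLa lysate (5 mg/mL total protein). Lysate incubated 15 min with inhibitor at 50, 10, 2, 0.8 or 0 μM. ATP or ADP acylphosphate probe then added (5 μM final) and reacted 10 min. Reaction stopped with urea and analysed by targeted MS, using up to four fragment ions per kinase peptide-probe conjugate. % inhibition taken against untreated lysate. Run in duplicate.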"}, "[16]": {"molecular_target": "Phosphatidylinositol 5-phosphate 4-kinase type-2 gamma (Homo sapiens, UniProt Q8TBX8)", "experiment": "Inhibition of PIP5K2C in human HeLa cells lysate pre incubated for 15 mins followed by ATP acyl phosphate probe addition and measured after 10 mins by LC-MS/MS analysis", "type": "subcellular"}, "[17]": {"molecular_target": "T1, Ribosomal protein S6 kinase alpha-1", "experiment": "Inhibition of RSK1 domain 2 K1 site in human HeLa cells lysate at 50 uM pre incubated for 15 mins followed by ADP acyl phosphate probe addition and measured after 10 mins by LC-MS/MS analysis relative to control", "type": "subcellular", "settings": "time 25.0 min"}, "[18]": {"molecular_target": "Tyrosine-protein kinase CSK (Homo sapiens, UniProt P41240)", "sequence (P41240 whole entry)": "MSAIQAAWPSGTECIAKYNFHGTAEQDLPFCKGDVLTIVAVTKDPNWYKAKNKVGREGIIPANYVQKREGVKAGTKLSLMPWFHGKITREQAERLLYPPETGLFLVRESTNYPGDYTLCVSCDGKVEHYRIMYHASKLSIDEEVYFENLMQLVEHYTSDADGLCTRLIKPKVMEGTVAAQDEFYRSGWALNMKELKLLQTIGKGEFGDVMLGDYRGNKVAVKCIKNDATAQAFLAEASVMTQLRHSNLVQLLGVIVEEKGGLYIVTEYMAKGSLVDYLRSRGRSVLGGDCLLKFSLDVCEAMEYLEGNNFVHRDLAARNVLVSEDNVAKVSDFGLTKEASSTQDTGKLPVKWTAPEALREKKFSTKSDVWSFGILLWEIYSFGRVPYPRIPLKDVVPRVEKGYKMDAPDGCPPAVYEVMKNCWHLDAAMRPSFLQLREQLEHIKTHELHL", "experiment": "Inhibition of CSK in human HeLa cells lysate pre incubated for 15 mins followed by ATP acyl phosphate probe addition and measured after 10 mins by LC-MS/MS analysis", "type": "subcellular"}, "[19]": {"molecular_target": "Calcium/calmodulin-dependent protein kinase type II subunit delta (Homo sapiens, UniProt Q13557)", "experiment": "Inhibition of CAMK2d in human HeLa cells lysate at 10 uM pre incubated for 15 mins followed by ATP acyl phosphate probe addition and measured after 10 mins by LC-MS/MS analysis relative to control", "type": "subcellular", "settings": "time 25.0 min", "in_short": "as §2"}, "[20]": {"molecular_target": "Tyrosine-protein kinase ABL (Homo sapiens, UniProt P00519+P42684)", "sequence (P00519 whole entry, looked up)": "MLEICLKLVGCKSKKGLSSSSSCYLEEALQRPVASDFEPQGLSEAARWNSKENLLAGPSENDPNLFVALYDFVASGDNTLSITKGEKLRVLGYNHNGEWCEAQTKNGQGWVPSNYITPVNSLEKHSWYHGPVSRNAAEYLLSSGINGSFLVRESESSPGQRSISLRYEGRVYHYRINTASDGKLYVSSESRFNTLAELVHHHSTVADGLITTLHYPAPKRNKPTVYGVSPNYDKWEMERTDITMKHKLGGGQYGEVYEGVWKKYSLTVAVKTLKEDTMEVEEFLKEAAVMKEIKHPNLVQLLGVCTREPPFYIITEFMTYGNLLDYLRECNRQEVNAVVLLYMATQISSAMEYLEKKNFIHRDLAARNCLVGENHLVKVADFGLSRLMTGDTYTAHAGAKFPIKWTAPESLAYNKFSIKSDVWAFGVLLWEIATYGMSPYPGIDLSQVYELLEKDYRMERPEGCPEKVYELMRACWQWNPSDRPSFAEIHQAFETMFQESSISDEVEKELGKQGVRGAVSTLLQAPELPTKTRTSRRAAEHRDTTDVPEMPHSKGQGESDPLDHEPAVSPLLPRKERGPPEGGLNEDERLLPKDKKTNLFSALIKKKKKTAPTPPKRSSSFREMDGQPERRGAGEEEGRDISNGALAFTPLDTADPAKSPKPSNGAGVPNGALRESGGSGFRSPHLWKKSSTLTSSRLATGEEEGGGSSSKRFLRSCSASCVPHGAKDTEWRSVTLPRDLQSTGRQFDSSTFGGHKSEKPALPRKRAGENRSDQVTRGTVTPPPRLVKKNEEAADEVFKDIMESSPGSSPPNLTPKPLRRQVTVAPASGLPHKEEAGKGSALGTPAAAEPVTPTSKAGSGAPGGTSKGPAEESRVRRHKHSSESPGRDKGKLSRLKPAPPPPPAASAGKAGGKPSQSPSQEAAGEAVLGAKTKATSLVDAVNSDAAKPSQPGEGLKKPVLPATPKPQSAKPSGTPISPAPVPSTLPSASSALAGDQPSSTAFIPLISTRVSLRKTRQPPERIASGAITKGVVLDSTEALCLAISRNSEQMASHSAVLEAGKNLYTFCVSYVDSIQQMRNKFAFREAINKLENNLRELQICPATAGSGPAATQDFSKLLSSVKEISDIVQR", "sequence (P42684 whole entry, looked up)": "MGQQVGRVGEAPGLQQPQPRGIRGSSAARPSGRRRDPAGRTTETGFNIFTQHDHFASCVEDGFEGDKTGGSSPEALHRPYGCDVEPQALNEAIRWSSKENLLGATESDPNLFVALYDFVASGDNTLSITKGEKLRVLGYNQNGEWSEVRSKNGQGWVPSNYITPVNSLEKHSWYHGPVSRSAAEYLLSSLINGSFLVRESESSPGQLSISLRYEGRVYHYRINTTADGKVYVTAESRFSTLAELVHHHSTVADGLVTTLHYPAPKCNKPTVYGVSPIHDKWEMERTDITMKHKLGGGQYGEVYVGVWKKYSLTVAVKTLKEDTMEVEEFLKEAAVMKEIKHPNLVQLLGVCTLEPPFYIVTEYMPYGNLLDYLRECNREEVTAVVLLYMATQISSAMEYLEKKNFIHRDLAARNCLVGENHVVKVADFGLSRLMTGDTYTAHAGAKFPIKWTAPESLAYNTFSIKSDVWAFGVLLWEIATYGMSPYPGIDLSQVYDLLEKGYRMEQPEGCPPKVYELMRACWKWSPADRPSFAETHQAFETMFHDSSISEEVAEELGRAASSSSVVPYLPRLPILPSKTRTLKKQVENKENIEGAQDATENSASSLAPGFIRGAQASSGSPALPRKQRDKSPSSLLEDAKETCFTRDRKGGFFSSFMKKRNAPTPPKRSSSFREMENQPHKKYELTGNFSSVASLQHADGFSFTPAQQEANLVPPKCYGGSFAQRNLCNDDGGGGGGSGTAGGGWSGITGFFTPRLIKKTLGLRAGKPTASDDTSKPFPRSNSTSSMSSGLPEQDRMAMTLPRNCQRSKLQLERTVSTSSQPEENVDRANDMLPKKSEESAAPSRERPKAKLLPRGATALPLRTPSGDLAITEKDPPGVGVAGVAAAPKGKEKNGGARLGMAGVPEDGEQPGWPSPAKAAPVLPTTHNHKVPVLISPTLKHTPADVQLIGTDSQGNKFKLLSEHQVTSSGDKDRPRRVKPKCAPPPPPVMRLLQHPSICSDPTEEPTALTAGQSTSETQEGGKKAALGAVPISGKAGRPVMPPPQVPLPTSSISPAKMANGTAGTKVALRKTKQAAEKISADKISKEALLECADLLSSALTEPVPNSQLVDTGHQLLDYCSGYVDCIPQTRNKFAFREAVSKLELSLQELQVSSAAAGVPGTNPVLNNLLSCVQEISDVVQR", "experiment": "Inhibition of ABL1/2 in human HeLa cells lysate at 50 uM pre incubated for 15 mins followed by ATP acyl phosphate probe addition and measured after 10 mins by LC-MS/MS analysis relative to control", "type": "subcellular", "settings": "time 25.0 min", "in_short": "as §1"}, "[21]": {"molecular_target": "Protein kinase C iota type (Homo sapiens) (UniProt P41743)", "experiment": "Inhibition of PKCiota in human HeLa cells lysate at 2 uM pre incubated for 15 mins followed by ADP acyl phosphate probe addition and measured after 10 mins by LC-MS/MS analysis relative to control", "type": "subcellular", "settings": "time 25.0 min"}, "[22]": {"experiment": "Toxicity in C57Bl/6 mouse assessed as effect on globulin level at 50 mg/kg, ip for 14 days (reference value: 2.3 g/dl)", "type": "organism-based", "settings": "in vivo, 336 h, time 14 day"}}}
{"smiles": "CCOc1cc(N2CCC(O)CC2)ccc1Nc1ncc2c(n1)N(C)c1ccccc1C(=O)N2C", "values": [{"measurement": "inhibition", "setting": "[1]", "result": 11.6, "unit": "%"}, {"measurement": "IC50", "setting": "[2]", "result": "> 50", "unit": "µM"}, {"measurement": "inhibition", "setting": "[3]", "result": 2, "unit": "%"}, {"measurement": "IC50", "setting": "[4]", "result": "> 50", "unit": "µM"}, {"measurement": "inhibition", "setting": "[5]", "result": 2.3, "unit": "%"}, {"measurement": "concentration at 312 h", "setting": "[6]", "result": 11.1, "unit": "µM"}, {"measurement": "inhibition", "setting": "[7]", "result": 6.8, "unit": "%"}, {"measurement": "inhibition", "setting": "[8]", "result": 100, "unit": "%"}, {"measurement": "IC50", "setting": "[9]", "result": "> 50", "unit": "µM"}, {"measurement": "inhibition", "setting": "[10]", "result": 4.4, "unit": "%"}, {"measurement": "IC50", "setting": "[11]", "result": 26, "unit": "µM"}, {"measurement": "IC50", "setting": "[12]", "result": "> 50", "unit": "µM"}, {"measurement": "inhibition at 10 µM", "setting": "[13]", "result": -8.1, "unit": "%"}, {"measurement": "inhibition at 50 µM", "setting": "[14]", "result": -8.7, "unit": "%"}, {"measurement": "inhibition", "setting": "[15]", "result": -3.2, "unit": "%"}, {"measurement": "IC50", "setting": "[16]", "result": "> 50", "unit": "µM"}, {"measurement": "inhibition", "setting": "[17]", "result": 63.8, "unit": "%"}, {"measurement": "IC50", "setting": "[18]", "result": "> 50", "unit": "µM"}, {"measurement": "inhibition", "setting": "[19]", "result": 3.2, "unit": "%"}, {"measurement": "inhibition", "setting": "[20]", "result": 4.9, "unit": "%"}, {"measurement": "inhibition", "setting": "[21]", "result": 18.9, "unit": "%"}, {"measurement": "Activity", "setting": "[22]", "result": 2.5, "unit": "g/dL"}]}
